Source: PubChem BioAssay (several laboratories)
Many of the other results were omitted from the sample, so hits are more common in it than they were.
CHOP inh = CHOP inhibition in unfolded protein response | CHO-K1 CHOP-promoter luciferase, tunicamycin-induced, 15-18 h | inhibition, % at 10 µM | 220,000 tested, 3.8% active;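 active means compounds that reduced the stress-induced luciferase reporter signal by more than about 70% of percent inhibition, limit read from the data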;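 further: 0% = tunicamycin plus vehicle and 100% = wells without tunicamycin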
Jurkat NFkB inh = inhibitors of the PMA/ionomycin-induced NF-kB reporter in Jurkat cells; 330,000 tested, 0.53% active; inhibition, % at 4 µM; PMA/ionomycin-induced NF-kB luciferase reporter, luminescence; in the data active means inhibition above about 50%
697 NFkB inh = lowers PMA/ionomycin-induced NF-kB signal in 697 B cells. 697 B-cell NF-kB luciferase reporter, 16 h. inhibition, % at 4 µM. 330,000 tested, 0.33% active. AID 435022; in the data active means inhibition above about 35%
UPR CHOP act = apoptotic UPR (CHOP) activation. CHO-CHOP luciferase reporter, luminescence; percent of tunicamycin response over DMSO baseline. activation, % at 10 µM. 330,000 tested, 0.34% active. AID 449763;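 active means at 10 µM dose, activation of 40% or more, normalized to positive control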;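 further: 100% = tunicamycin at 10 µg/mL and 0% = DMSO alone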
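Evaluation: % reporter activation, DMSO baseline versus tunicamycin full activation; System: CHO-CHOP luciferase reporter cell line; Input: 500 cells/well; Incubation: 6 h compound treatment, 37 °C; Measured by: Steady-Glo luciferase luminescence; Dosing: one dose, 10 µM in 0.5% DMSO; Buffer or medium: F12 medium, 10% FBS; Benchmarks: positive tunicamycin 10 µg/mL, negative DMSO alone.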
UPR XBP1 act = activators of adaptive arm of unfolded protein response (XBP1); CHO-XBP1 luciferase reporter, IRE1-XBP1 UPR activation, luminescence; percent of tunicamycin response, DMSO as zero; activation, % at 20 µM; 330,000 tested, 0.33% active; AID 463104;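 active means versus positive control, 20 µM dose yields 30% or more activation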;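 further: 100% = tunicamycin at 10 µg/mL and 0% = DMSO only wells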
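Material: IRE1-XBP1 luciferase reporter CHO line / Quantity: one thousand reporter cells per well / Buffer or medium: F12 with 10% serum / Compound: 20 µM single concentration, DMSO 1% / Times: 6 h treatment, 37 °C / Detection: Steady-Glo luciferase glow luminescence, 10 min after reagent addition / Benchmarks: tunicamycin high, DMSO low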
Jurkat NFkB conf = lowers PMA/ionomycin-induced NF-kB signal in Jurkat cells | shares compounds with Jurkat NFkB inh | Jurkat NF-kB luciferase, 16 h | inhibition, % at 4 µM | 2,700 tested, 27% active;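 active means inhibition reaching about 45% at 4 µM in either replicate, limit read from the data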;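 further: plate controls were PMA/ionomycin stimulated DMSO wells for no effect and unstimulated DMSO wells for full effect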
Numbers without * were called inactive; . = no result given.

SMILES	CHOP inh	Jurkat NFkB inh	697 NFkB inh	UPR CHOP act	UPR XBP1 act	Jurkat NFkB conf
CCCCCN(C(=O)COC(=O)c1ccc(C)cc1)c1c(N)n(CCCC)c(=O)[nH]c1=O	.	1	18	-1	0	.
COc1cc(CCC(=O)OCC(=O)N(CC(C)C)C2CCS(=O)(=O)C2)cc(OC)c1OC (configuration not stated)	.	-33	-40	0	2	.
CC1(C(=O)N/N=C/c2ccccc2)CC1(Cl)Cl (configuration not stated)	.	4	-9	2	-2	.
O=C(C#Cc1ccccc1)c1ccco1	.	51*	-62	-8	-9	18
O=C1COc2ccc(S(=O)(=O)Nc3ccc(F)cc3)cc2N1	.	6	3	-1	-4	.
C/C(=N\Nc1ccc2nncn2n1)c1ccco1	19	3	7	1	-2	.
CC(C)n1cnc2c(Nc3ccc(F)c(Cl)c3)nc(NCCO)nc21	.	-19	-23	3	13	.
COc1ccc2c(c1)C(=O)N1[C@H]3c4cc(Br)ccc4OC[C@@H]3[C@H](c3ccccc3)[C@]1(C)C(=O)N2	.	52*	31	0	-2	53*
CCN1CCN(c2cc(C)c3cc(NC(=O)c4ccc(OC)c(OC)c4)ccc3n2)CC1	-24	57*	-63	3	-6	29
COc1cc(C2CC(=O)Nc3n[nH]c(-c4ccccc4)c32)cc(OC)c1OC (configuration not stated)	-23	46	0	-1	-2	.
CC(C)N(CCNC(=O)COc1ccc2oc3c(c2c1)CCCC3)C(C)C	.	5	-5	4	-4	.
COCCCn1c2nc3ccccc3nc2c2c(=O)n(Cc3ccc(Cl)cc3)cnc21	32	-1	24	1	2	.
Fc1ccc(CNCc2ccc3c(c2)OCO3)cc1	.	-16	5	1	-1	.
CC(C)c1ccc(NC2CCCN(C(=O)CN3C(=O)CSC3=O)C2)cc1 (configuration not stated)	.	-5	12	0	-2	.
COc1ccc(N(CC(=O)NCCC2=CCCCC2)S(=O)(=O)c2ccc(C)cc2)cc1OC	10	3	0	-3	-6	.
Cc1csc(SCC(=O)NC(C)c2ccc(F)cc2)n1 (configuration not stated)	17	-16	-4	0	0	.
CCOC(=O)c1sc(NC(=O)CN2C(=O)NC3(CCCCCCC3)C2=O)c(C(=O)OCC)c1C	14	-4	11	1	-1	.
COC(=O)c1cnc(Oc2ccc(NC(=O)NC(=O)c3c(OC)cccc3OC)cc2)cc1C(F)(F)F	-24	66*	-77	2	21	60*
Cc1ccc(C(=O)O/N=C(\N)c2ccccn2)c(C)c1	.	76*	-12	-10	-8	92*
CC(C)Oc1ccc(C(CCN)C2CCCCC2)cc1 (configuration not stated)	.	56*	8	4	7	11
CC(C)C(NC(=O)OC(C)(C)C)C(=O)NC(CCC(=O)OCc1ccccc1)C(N)=O (configuration not stated)	-1	9	7	0	0	.
O=C(C[C@H]1C[C@H](C(=O)N2CCCCC2)[C@@]2(CCc3ccccc3)c3[nH]c4cc(-c5ccco5)ccc4c3CCN2C1=O)NCCC1=CCCCC1	.	.	12	3	0	.
CCC(C)c1ccccc1NC(=O)COC(=O)c1ccc(N2CCCC2)c([N+](=O)[O-])c1 (configuration not stated)	-2	-4	17	1	0	.
Cc1c(C(=O)OCCOC(C)C)[nH]c2c1C(=O)CC(c1ccco1)C2 (configuration not stated)	.	60*	-18	-2	14	36
Cc1c(C(=O)C(=O)N2CC=C(c3ccccc3)CC2)c2ccccc2n1C	-13	53*	-52	0	3	20
SMILES	CHOP inh	Jurkat NFkB inh	697 NFkB inh	UPR CHOP act	UPR XBP1 act	Jurkat NFkB conf
COc1ccc(C(=O)NN/C(=N/S(=O)(=O)c2ccc(C)cc2)c2ccccc2)cc1	-13	-181	-192	4	2	-107
CN(C)C(=O)COC(=O)c1ccccc1Nc1ccc(SC(F)F)cc1	-12	-22	-168	4	4	.
CCN(CC)c1ccc2c(cc1=O)[C@@H](NC)CCc1cc(OC)c(OC)c(OC)c1-2	.	60*	-3	-2	23	3
COc1ccc(C2=Nn3c([n+](C)c4ccccc43)SC2)cc1	6	54*	25	0	2	63*
O=C(c1ccco1)N1CCN(C(=O)N2c3ccccc3Sc3ccccc32)CC1	.	59*	-74	1	13	55*
C/C(=N/N=C1\SCC(=O)N1c1ccccc1)c1ccc(C)cc1	-21	-19	-9	1	1	.
COc1ccc(NC(=O)c2nc(C)c(C3(C)CC(c4ccccc4)=NO3)s2)cc1 (configuration not stated)	-11	55*	-14	0	9	37
O=S(=O)(Nc1ccc(S(=O)(=O)Nc2ccccc2)cc1)c1ccccc1	-7	-21	-2	-1	1	.
COc1ccc(NS(=O)(=O)c2cc(NC(=O)c3ccc(=O)[nH]c3)ccc2N2CCCC2)cc1	.	63*	-46	2	-4	19
Cc1cc(NC(=S)NC(=O)c2ccccc2)ccc1-c1cc2ccccc2oc1=O	27	59*	-24	0	1	4
Cc1nnsc1S(=O)(=O)c1ccccc1	.	4	-27	1	-4	.
CN(Cc1ccccc1)C(=O)COC(=O)c1ccc(Cl)cc1N	9	-5	-9	0	-1	.
Cc1cccc2c1cnn2C(=O)Nc1ccccc1Cl	.	-58	-35	5	-3	.
Cc1no[n+]([O-])c1COc1ccc(/C=N/n2nnnc2N)cc1	14	50*	-11	0	-1	14
NC[C@H](Cc1ccccc1)NCCCCC1CCCCC1	.	6	-5	-1	7	.
Cc1cc(C)c(NC(=O)CN(C)CC(=O)N(C)CC(=O)Nc2c(Cl)cccc2Cl)c(C)c1	.	-11	12	-2	-1	.
COc1ccc2nc(C)cc(NCc3ccc(F)cc3)c2c1	.	-11	-15	0	-1	.
CCN(c1ccccc1)S(=O)(=O)c1ccc(C(=O)NC2CCN(Cc3ccccc3)CC2)cc1	.	74*	27	8	-3	65*
CC(C)[C@H]1C(=O)Nc2ccccc2N1C(=O)N[C@@H](Cc1ccccc1)C(=O)N[C@@H](Cc1ccccc1)C(=O)O	.	-6	15	0	2	.
S=C1NC2(CCCCC2)Nc2ccccc21	-1	6	-4	-1	1	.
COc1ccc(-n2cc([N+](=O)[O-])c(=O)c3ccc(Cl)cc32)cc1	.	9	12	0	-1	.
Cc1ccc2c(c1)N(Cc1ccc3c(c1)OCO3)C(=O)C(C)O2 (configuration not stated)	-5	-5	0	-2	0	.
CC1=C([N+](=O)[O-])C(c2ccccc2)C2=C(N1)c1ccccc1C2=O (configuration not stated)	20	61*	17	-1	12	47*
O=C(NCc1cc(C(F)(F)F)ccc1Cl)c1cccc2c1C(=O)c1ccc(Cl)cc1S2(=O)=O	.	17	10	3	-1	.
O=C(Cc1ccc(-c2ccccc2)cc1)NCc1ccccc1	46	62*	-25	4	10	47
